The results in this text go back to ChEMBL document CHEMBL4177770, “Discovery of MK-6169, a Potent Pan-Genotype Hepatitis C Virus NS5A Inhibitor with Optimized Activity against Common Resistance-Associated Substitutions” (J Med Chem, 2018).

The structures appear in SMILES notation.

A short description of data set [1]: Resistance ratio of EC90 for NS5A M31V mutant in HCV genotype 2b infected in HuH7 replicon cells to EC90 for NS5A in HCV genotype 1a infected in HuH7 replicon cells. The data set is classed as cell-based.
The target of data set [2] is T1, Nonstructural protein 5A (Hepatitis C virus) (UniProt Q5L478).
T1 sequence (whole entry): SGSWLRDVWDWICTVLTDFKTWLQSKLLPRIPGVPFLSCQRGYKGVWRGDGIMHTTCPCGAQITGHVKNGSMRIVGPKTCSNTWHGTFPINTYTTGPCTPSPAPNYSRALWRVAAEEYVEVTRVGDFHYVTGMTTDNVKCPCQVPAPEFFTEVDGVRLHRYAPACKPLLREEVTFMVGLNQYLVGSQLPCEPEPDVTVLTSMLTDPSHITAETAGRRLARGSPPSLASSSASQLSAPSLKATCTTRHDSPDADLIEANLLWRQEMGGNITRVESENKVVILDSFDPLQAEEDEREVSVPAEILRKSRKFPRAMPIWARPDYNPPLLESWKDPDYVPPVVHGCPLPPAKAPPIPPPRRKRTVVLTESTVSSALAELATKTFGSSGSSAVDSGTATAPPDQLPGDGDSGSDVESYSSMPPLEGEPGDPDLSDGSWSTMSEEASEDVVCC
Kind of data set: Inhibition of NS5A L31M mutant in HCV genotype 1b infected in HuH7 replicon cells assessed as decrease in viral replication after 3 days by RT-PCR method. The conditions noted are these: Hepatitis C virus subtype 1b. In kind it is cell-based. On the technique in general: Replicon systems follow genome replication, usually without infectious particles.

In data set [3] the target is T1, Nonstructural protein 5A (Hepatitis C virus). Put plainly: Inhibition of NS5A P32L mutant in HCV genotype 4a infected in HuH7 replicon cells assessed as decrease in viral replication after 3 days by RT-PCR method. The data set is classed as cell-based. The conditions noted are these: Hepatitis C virus subtype 4a.
For data set [4] the target is unchanged. Put plainly: Inhibition of NS5A D168Y mutant in HCV genotype 1b infected in HuH7 replicon cells assessed as decrease in viral replication after 3 days by RT-PCR method. In kind it is cell-based. The following applies: Hepatitis C virus subtype 1b.
Data set [5] is described as follows: Resistance ratio of EC90 for NS5A L31M/Y93H double mutant in HCV genotype 1b infected in HuH7 replicon cells to EC90 for NS5A in HCV genotype 1a infected in HuH7 replicon cells. The data set is classed as cell-based.
The subject of data set [6] is NS3 (Hepatitis C virus), A3EZJ3 [R155K,V36M]. Put plainly: Inhibition of NS3 R155K/V36M double mutant in HCV genotype 1a infected in HuH7 replicon cells assessed as decrease in viral replication after 3 days by RT-PCR method. In kind it is cell-based. The following applies: Hepatitis C virus subtype 1a.
A short description of data set [7]: Drug level in Wistar Han rat at 300 mg/kg, po measured at 24 hrs by LC/MS method. In kind it is ADME, organism-based. The following applies: in vivo, read-out: Drug uptake. The procedure, abridged:
(§1)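 Single rising oral dose study in fed male Wistar Han rats, dosed PO in 10% TWEEN at the indicated doses. Plasma was obtained by centrifuging the blood, and compound levels were determined by LC/MS.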

Data set [8] concerns Hepatitis C virus subtype 1a. Put plainly: Resistance ratio of EC90 for NS5A M28T mutant in HCV genotype 1a infected in HuH7 replicon cells to EC90 for NS5A in HCV genotype 1a infected in HuH7 replicon cells. In kind it is cell-based.
Data set [9] can be described thus: MRT in Wistar Han rat at 100 mg/kg, po by LC/MS method. The conditions noted are these: in vivo. The data set is classed as ADME, organism-based. The procedure, abridged:
as §1

A short description of data set [10]: Half life in Wistar Han rat at 2 mg/kg, iv by LC/MS method. The data set is classed as ADME, organism-based. The conditions noted are these: in vivo. The procedure, abridged: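 Male Wistar Han rats, two per group, dosed IV at 2 mg/kg in 60% PEG200. Plasma was obtained by centrifuging the blood, and compound concentrations were measured by LC/MS.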
Data set [11] can be described thus: Resistance ratio of EC90 for NS5A F28Y mutant in HCV genotype 2a infected in HuH7 replicon cells to EC90 for NS5A in HCV genotype 1a infected in HuH7 replicon cells. The data set is classed as cell-based.
Data set [12] deals with T1, Nonstructural protein 5A (Hepatitis C virus). Put plainly: Inhibition of NS5A M31V mutant in HCV genotype 2b infected in HuH7 replicon cells assessed as decrease in viral replication after 3 days by RT-PCR method. In kind it is cell-based. The following applies: Hepatitis C virus subtype 2b.
The target is the same in data set [13]. Put plainly: Inhibition of NS5A R81W mutant in HCV genotype 1a infected in HuH7 replicon cells assessed as decrease in viral replication after 3 days by RT-PCR method. In kind it is cell-based. The conditions noted are these: Hepatitis C virus subtype 1a.
Data set [14] has the same target. Kind of data set: Inhibition of NS5A in HCV genotype 1a infected in HuH7 replicon cells assessed as decrease in viral replication after 3 days by RT-PCR method. The data set is classed as cell-based. The following applies: Hepatitis C virus subtype 1a.
In the next data set the test system is Huh-7. Kind of data set: Cytotoxicity against human HuH7 cells assessed as effect on GAPDH mRNA levels up to 25 uM. The data set is classed as cell-based. The procedure, abridged: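 Huh-7 cells were exposed to compound up to a top concentration of 25 µM. Cytotoxicity was monitored as the change in GAPDH mRNA levels.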
The nature of data set [15]: Resistance ratio of EC90 for NS5A L31F mutant in HCV genotype 3a infected in HuH7 replicon cells to EC90 for NS5A in HCV genotype 1a infected in HuH7 replicon cells. The data set is classed as cell-based.
Data set [16] addresses T1, Nonstructural protein 5A (Hepatitis C virus). Put plainly: Inhibition of NS5A Q30R mutant in HCV genotype 1a infected in HuH7 replicon cells assessed as decrease in viral replication after 3 days by RT-PCR method. The conditions noted are these: Hepatitis C virus subtype 1a. The data set is classed as cell-based.
A short description of data set [17]: Cmax in Wistar Han rat at 100 mg/kg, po by LC/MS method. In kind it is ADME, organism-based. More on the design: dose 100 mg/kg, route oral. The following applies: in vivo. The procedure, abridged: as §1
Data set [18] can be described thus: Resistance ratio of EC90 for NS5A A92K mutant in HCV genotype 1b infected in HuH7 replicon cells to EC90 for NS5A in HCV genotype 1a infected in HuH7 replicon cells. The data set is classed as cell-based.
Data set [19] is described as follows: Resistance ratio of EC90 for NS5A L31M mutant in HCV genotype 1b infected in HuH7 replicon cells to EC90 for NS5A in HCV genotype 1a infected in HuH7 replicon cells. In kind it is cell-based.
The test system of data set [20] is Hepatitis C virus subtype 1a. Put plainly: Resistance ratio of EC90 for NS3 R155K/V36M double mutant in HCV genotype 1a infected in HuH7 replicon cells to EC90 for NS5A in HCV genotype 1a infected in HuH7 replicon cells. The data set is classed as cell-based.
Data set [21] can be described thus: Resistance ratio of EC90 for NS5A L31V mutant in HCV genotype 4a infected in HuH7 replicon cells to EC90 for NS5A in HCV genotype 1a infected in HuH7 replicon cells. The data set is classed as cell-based.

Consider `COC(=O)N[C@H](C(=O)N1CCC[C@H]1c1ncc(-c2cc(F)c3c(c2)O[C@@H](c2ccc(C4CC4)s2)n2c-3cc3cc(-c4cnc([C@@H]5CCCN5C(=O)[C@@H](NC(=O)OC)[C@@H]5CCOC(C)(C)C5)[nH]4)ccc32)[nH]1)C(C)C`, for which the Ratio in data set [1] is 5; in data set [5], 45; in data set [8] it was less than 1; in data set [11], 16; in data set [15] it was 69; in [18], 6. Further, the figures for the Ratio in [19], in data set [20] and in data set [21] were less than 1, less than 1 and 2, respectively. Also, the EC90 amounted to 1.6 pM in data set [2]; 4.4 pM in data set [3]; 1.8 pM in [4]; 2.5 pM in [6]; 0.019 nM in data set [12]; 0.32 pM in data set [13]. Also, the EC90 is 4.2 pM in [14] and 0.12 nM in data set [16]. Further, the concentration at 24 h in data set [7] amounted to 164 nM. The compound further gave a mean residence time (MRT) in data set [9] of 12.4 h. The compound further gave a half-life in data set [10] of 324 min. In the data set on Huh-7, the Activity result is listed as “Non-Toxic”. The Cmax in data set [17] is 760 nM.

The term EC90 denotes the concentration needed for an effect of 90%. For orientation: MRT means the average time that molecules of a dose stay in the body. The term half-life denotes the time needed for the level to fall by half in the phase considered. A lower half-life goes with fast loss. As a reminder, the Cmax is the peak of the concentration-time curve.
